Screening data: PubChem BioAssay, Sanford-Burnham Center for Chemical Genomics
SENP1 FRET inh: SENP1 (human) catalytic domain inhibition; AID 624204; Q9P0U3; actives 0.21% (n = 360,000); inhibition, % at 10 µM; recombinant SENP1 catalytic domain, CyPet-SUMO1-YPet FRET cleavage;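 active = inhibition at least 30% at 10 µM, raw YFP signal under a set limit, fluorescence ratio 0.5 to 1.5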;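 also: 0% = enzyme with DMSO and 100% = no enzyme wells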
Target sequence (Q9P0U3 419-644 limits assumed): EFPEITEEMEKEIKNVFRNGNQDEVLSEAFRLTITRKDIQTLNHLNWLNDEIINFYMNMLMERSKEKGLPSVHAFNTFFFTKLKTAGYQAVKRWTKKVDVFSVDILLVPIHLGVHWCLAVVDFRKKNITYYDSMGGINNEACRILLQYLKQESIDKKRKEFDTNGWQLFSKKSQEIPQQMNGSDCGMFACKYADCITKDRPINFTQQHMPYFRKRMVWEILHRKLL
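Controls: no-enzyme wells low, DMSO-plus-enzyme wells high control. Test system: human recombinant His6-tagged SENP1 catalytic domain enzyme. Reagent: SFCypet-SUMO1-SFYpet FRET protein substrate, 25 nM final. Doses: one dose per compound, 10 µM, 0.5% DMSO. Detection: FRET, CFP and YFP emission. Timing: 50 min reaction at room temperature.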
SENP7 inh: blocks the human protease SENP7 | Q9BQF6 | recombinant SENP7, Z-RLRGG-aminoluciferin luminescence, 40 min | inhibition, % at 5 µM | actives 1.5% (n = 330,000);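 active = inhibition above about 50% at the single test dose, limit read from the data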;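 also: plate controls were DMSO with enzyme for no effect and no enzyme buffer wells for full effect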
SENP6 inh: inhibitors of human SENP6 protease; Q9GZR1; Recombinant SENP6 catalytic domain, aminoluciferin luminescence; inhibition, % at 10 µM; actives 1.8% (n = 330,000); AID 2599;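 active = inhibition above about 50% at the single tested dose, limit read from the data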;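 also: plate controls were DMSO wells with enzyme for no effect and DMSO wells lacking enzyme for full effect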
SENP8 block-1: blocks the human protease SENP8; actives 1.2% (n = 330,000); inhibition, % at 10 µM; Q96LD8; purified SENP8, Z-RLRGG-aminoluciferin cleavage, luminescence; in the data active = inhibition above about 50%
Target sequence (Q96LD8 whole entry, looked up): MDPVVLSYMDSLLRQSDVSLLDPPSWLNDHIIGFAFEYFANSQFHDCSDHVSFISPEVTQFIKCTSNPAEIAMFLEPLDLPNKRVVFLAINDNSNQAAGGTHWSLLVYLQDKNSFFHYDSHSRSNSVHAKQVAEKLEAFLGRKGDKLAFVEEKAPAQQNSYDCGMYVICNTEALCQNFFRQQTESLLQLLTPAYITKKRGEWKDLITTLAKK
SENP8 block-2: blocks human SENP8 cleavage of Nedd8 substrate. AID 602440. recombinant SENP8, Nedd8 substrate fluorescence. actives 0.64% (n = 360,000). inhibition, % at 20 µM; in the data active = inhibition mostly above about 40%, no sharp cut-off; inactive = mostly below about 27%
SENP8 confirm: human SENP8 inhibition, confirmed; shares compounds with SENP7 inh; AID 488912; actives 40% (n = 6,200); Recombinant SENP8, Z-RLRGG-aminoluciferin luminescence, 60 min; inhibition, % at 12.5 µM;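 active = mean inhibition across replicates above about 50%, limit read from the data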
SENP6 confirm: confirmation of human SENP6 protease inhibitors. shares compounds with SENP7 inh. recombinant SENP6, Z-RLRGG-aminoluciferin luminescence. inhibition, % at 12.5 µM. actives 58% (n = 6,200). AID 488915
SENP7 confirm: human SENP7 inhibition, confirmed | shares compounds with SENP7 inh | recombinant SENP7, Z-RLRGG-aminoluciferin luminescence, 40 min | inhibition, % at 12.5 µM | actives 69% (n = 6,200) | AID 488917
Casp3 select: caspase-3 inhibition (SENP selectivity assay); actives 60% (n = 6,200); inhibition, % at 12.5 µM; shares compounds with SENP7 inh; AID 488918; purified caspase-3, Z-DEVD-aminoluciferin luminescence, 60 min;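 active = mean inhibition above about 50%, limit read from the data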;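 also: plate controls were enzyme with DMSO for no effect and wells without caspase-3 for full effect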
Target sequence (P42574 28-227 limits assumed): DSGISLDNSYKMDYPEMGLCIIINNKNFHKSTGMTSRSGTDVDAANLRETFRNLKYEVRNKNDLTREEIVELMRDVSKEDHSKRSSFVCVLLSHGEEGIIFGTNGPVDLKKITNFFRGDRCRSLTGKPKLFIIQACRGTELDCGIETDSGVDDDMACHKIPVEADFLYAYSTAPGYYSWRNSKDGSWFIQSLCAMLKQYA
SENP luc ctr: luminescence interference (SENP counter-screen) | actives 39% (n = 6,200) | shares compounds with SENP7 inh | inhibition, % at 12.5 µM | Pre-incubated SENP8/Z-RLRGG-aminoluciferin, luciferase luminescence interference | AID 488919;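 active = mean inhibition above about 50% when retested at one dose, limit read from the data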;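 also: plate controls were DMSO wells with completed reaction for no effect and substrate without enzyme for full effect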
Active calls of the source: *; x = no result given. Compounds with a hit are over-represented: about 2.5% of the library has one in this group of screens.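 The calls were made as follows, unless noted: active = mean inhibition above about 50% in the one-dose retest (limit read from the data); inactive = the rest.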

SMILES	SENP1 FRET inh	SENP7 inh	SENP6 inh	SENP8 block-1	SENP8 block-2	SENP8 confirm	SENP6 confirm	SENP7 confirm	Casp3 select	SENP luc ctr
O=[N+]([O-])c1cccc(-c2nnc(-c3ccc4c(c3)OCO4)o2)c1	2	65*	47	26	-24	15	12	33	45	5
COc1cccc(/C=N/Nc2ccccc2C(=O)O)c1O	0	79*	93*	88*	10	94*	94*	99*	92*	93*
COc1ccccc1NC1=C(Cl)C(=O)N(c2ccccc2)C1=O	3	-2	1	0	34	x	x	x	x	x
COC(=O)[C@@]12C[C@@H](CC(=O)N3CCCC3)C(=O)N(Cc3cccc4ccccc34)C1=CCC(C)(C)C2	-47	x	x	x	14	x	x	x	x	x
Fc1ccc(C2Nc3cccc4cccc(c34)N2)cc1	6	-4	15	1	34	x	x	x	x	x
CCCc1ccc(C(=O)NNC(=O)c2ccc(Br)cc2)cc1	1	2	-8	8	18	x	x	x	x	x
Cn1c(NCc2cccnc2)nc2cc(-c3ccc(C(=O)N4CCOCC4)cc3)sc2c1=O	0	x	x	x	-234	x	x	x	x	x
Cc1ccc(NC(=S)c2ccncc2)c(C)c1	1	8	10	-10	11	x	x	x	x	x
COc1ccc(CN2C(=O)Cc3c2nc(N)c2c(N)nc(N4CCCCC4)c(C#N)c32)cc1	x	-2	61*	4	x	12	12	7	4	0
O=c1oc2c(O)cccc2cc1-c1nc2ccccc2[nH]1	-24	96*	93*	1	-287	31	85*	36	39	14
CCOc1cc(CNCC(C)C)c(Cl)cc1OCC(=O)Nc1ccccc1	2	3	0	-2	11	x	x	x	x	x
COc1ccccc1/C=N/Nc1nccnc1Cl	3	91*	90*	85*	-151	86*	85*	98*	95*	89*
CCOc1cc(CNc2ccc(Br)cc2)cc(Br)c1OCC(=O)NC(C)(C)C	1	8	-17	0	4	x	x	x	x	x
Fc1ccccc1CSc1nnc(-c2ccccc2)o1	1	40	54*	19	21	27	30	63*	24	23
COc1ccccc1NC(=O)c1ccc2c(c1)OCO2	0	51*	60*	38	4	51*	48	84*	79*	60*
COc1ccc(/C=N/NC(=O)C(=O)N2CCCC2)cc1	1	4	9	5	8	x	x	x	x	x
C=C(C)CNC(=S)Nc1cccc2cnccc12	0	-3	-5	-6	-11	x	x	x	x	x
Nc1cccnc1Sc1cccc(Cl)c1	0	41	61*	31	-32	10	2	-2	-5	-4
Cn1c(=O)c(-[n+]2ccccc2)c([O-])c2ccccc21	2	4	-10	-5	-68	x	x	x	x	x
C#CCN1C(=O)S/C(=C\c2ccc(-c3ccc(Cl)c(C(=O)O)c3)o2)C1=O	-28	21	70*	49	-167	74*	74*	82*	32	40
O=C(O)c1ccc(C=NN2CCCCCC2)cc1	-1	x	x	x	14	x	x	x	x	x
COc1ccc(-c2cc(C(F)(F)F)c3c(N)c(C(=O)NCCSC)sc3n2)cc1	-26	2	14	16	-487	x	x	x	x	x
O=C(Nc1ccc2nc3ccccc3nc2c1)c1ccccc1	-21	x	x	x	-233	x	x	x	x	x
COc1ccc(/C(N)=N/OC(=O)CSc2ccccc2)cc1	0	63*	77*	42	13	57*	65*	87*	x	41
O=C(COC(=O)Cc1ccccc1F)Nc1ccc(SC(F)F)cc1	4	0	-8	-8	4	x	x	x	x	x
SMILES	SENP1 FRET inh	SENP7 inh	SENP6 inh	SENP8 block-1	SENP8 block-2	SENP8 confirm	SENP6 confirm	SENP7 confirm	Casp3 select	SENP luc ctr
O=[N+]([O-])c1nn(-c2ccc3c(c2)OCCO3)n(O)c1=NC1CCCCC1	4	4	28	3	26	x	x	x	x	x
O=S1(=O)C[C@@H](O)[C@@H](Nc2ccccc2)C1	-1	7	-1	3	23	x	x	x	x	x
Cc1ccc2nc(-c3ccc(NC(=O)c4ccco4)cc3)[nH]c2c1	1	35	51*	-2	-148	11	10	64*	28	42
Cc1c(CNC(=O)C2CCC(=O)N(CCc3ccccc3)C2)cnn1C (stereo not given)	1	-6	-4	0	4	x	x	x	x	x
Cc1ccc(S(=O)(=O)Nc2cc(S(=O)(=O)N3CCOCC3)ccc2NCC2CCCO2)cc1 (stereo not given)	-2	-7	-5	-8	19	x	x	x	x	x
COc1ccc(-c2ccc3sc4ccccc4c(=O)c3c2)cn1	-107	101*	95*	15	-392	14	21	8	74*	14
COc1ccc(C(C)(O)c2nc(-c3ccoc3)cs2)cc1 (stereo not given)	-7	x	x	x	-1	x	x	x	x	x
N#C/C(=C/c1ccc(O)c(O)c1)c1nc2ccccc2[nH]1	-25	72*	80*	70*	-86	82*	81*	94*	78*	15
CC(=O)c1ccc(Nc2ccc([N+](=O)[O-])c3nonc23)cc1	19	16	37	11	32	x	x	x	x	x
CCN(CC)c1ncnc2c1ncn2[C@H]1CN(Cc2ccc(OC)cc2)C[C@@H](CO)O1	-1	x	x	x	6	x	x	x	x	x
Nc1[nH]n(-c2ccccc2)c(=O)c1N=Nc1ccccc1[N+](=O)[O-]	-1	61*	-54	2	11	19	16	9	7	-1
O=c1c2ccccc2nc(-c2ccco2)n1Cc1ccccc1	0	69*	77*	63*	8	79*	76*	89*	78*	77*
O=C1CC(O)(C(F)(F)F)Oc2c1ccc1ccccc21 (stereo not given)	-4	54*	82*	77*	-270	86*	84*	96*	81*	86*
COc1ccc(/C=N/OCC(=O)Nc2nc3ccccc3s2)cc1	1	54*	78*	53*	0	-7	-6	-2	4	6
COc1ccc(/C=N/N2CCN(c3ccccc3)CC2)cc1Br	1	58*	33	15	8	-15	-7	-3	6	-6
Cc1oc2ccc(OCc3ccc(Br)cc3)cc2c1C(=O)O	-2	-4	68*	10	11	36	80*	63*	56*	27
c1ccc(-c2csc(Nc3ccc4c(c3)OCCO4)n2)cc1	25	91*	95*	91*	-131	95*	95*	101*	74*	84*
